Source: PMC3774598 (Biochemistry, 2013)

Assays:
[1] = biological target: saFabI R40Q/K41N/S44L (Staphylococcus aureus, UniProt Q6GI75, K41N/R40Q/S44L); test: 32P-NAD+ dissociation kinetics; type: binding; conditions: for k-1: footnote d: 32P-NAD-based dissociation curve fitted to Eq 5; for tR: residence time tR = 1/k-1, k-1 from 32P-NAD dissociation (d)
[2] = biological target: T1, saFabI (Staphylococcus aureus, UniProt Q6GI75); test: Forward progress curve kinetics of saFabI inhibition; type: biochemical; conditions: for tR: residence time tR = 1/k-1, k-1 from progress curves (b); for potency estimated from few doses: read-out: Ki; for slow-binding inhibition of saFabI: curvature of progress curves
T1 sequence (Q6GI75 1-256): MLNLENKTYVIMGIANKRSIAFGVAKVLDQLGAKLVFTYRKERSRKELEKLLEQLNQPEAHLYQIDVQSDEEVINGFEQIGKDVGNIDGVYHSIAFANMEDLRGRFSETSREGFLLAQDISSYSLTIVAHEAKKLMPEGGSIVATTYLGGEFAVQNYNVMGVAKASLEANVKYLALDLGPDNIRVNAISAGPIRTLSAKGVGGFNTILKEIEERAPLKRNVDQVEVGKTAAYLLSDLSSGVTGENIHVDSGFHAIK

[3] = biological target: T1, saFabI; test: Jump dilution assay; type: biochemical; conditions: for k-1: footnote c: jump dilution curve fitted to Eq 1; for tR: residence time tR = 1/k-1, k-1 from jump dilution (c); for recovery of enzyme activity after dilution: 1:200 dilution after overnight preincubation with NADP+
Procedure, shortened: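 Enzyme expressed in E. coli BL21(DE3) and purified by Ni2+ affinity and size exclusion. 10 μM enzyme was preincubated overnight at room temperature with 15 μM inhibitor and 500 μM NADP+. NADPH oxidation was read at 340 nm, 20 °C, and fitted to the Morrison–Walsh integrated equation.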

| SMILES | k-1 [1] | tR [1] | tR [2] | further results |
| --- | --- | --- | --- | --- |
| CCCCCCc1ccc(Oc2ccccc2)c(O)c1 [PT04, 5-hexyl-2-phenoxyphenol] | 0.13 ± 0.04 ^d hr^-1 | 461.5 ^d min | – | – |
| CCCCCCc1ccc(Oc2ccccc2C)c(O)c1 [PT70] | – | – | – | change of affinity by the 2′-substituent ([2]; B-ring ortho position SAR, in words, PT70 data not shown): increased affinity |
| N#Cc1ccccc1Oc1ccc(Br)cc1O [PT443] | – | – | 210.9 ^b min | – |
| CCCCCc1ccc(Oc2ccccc2)c(O)c1 [PT03] | 0.32 ± 0.17 ^d hr^-1 | 187.5 ^d min | 300.0 ^b min | – |
| Cc1ccc(Oc2ccccc2)c(O)c1 [PT53, 5-Methyl-2-phenoxyphenol] | – | – | 17.3 ^b min | potency estimated from few doses [2]: 0.38 ± 0.03 nM; k-1 [3]: 4.53 ± 0.08 ^c hr^-1; tR [3]: 13.2 ^c min |
| O=[N+]([O-])c1ccc(Oc2ccccc2)c(O)c1 [PT104] | – | – | 6.6 ^b min | slow-binding inhibition of saFabI ([2]; in words): clear slow-binding inhibition; potency estimated from few doses [2]: 1.49 ± 0.27 nM |
| Oc1cc(Cl)ccc1Oc1ccccc1 [PT52] | 2.13 ± 0.41 ^d hr^-1 | 28.2 ^d min | 35.3 ^b min | recovery of enzyme activity after dilution [3]: full recovery of enzyme activity; k-1 [3]: 2.33 ± 0.03 ^c hr^-1; tR [3]: 25.8 ^c min |
| N#Cc1ccccc1Oc1ccc(Cl)cc1O [PT447] | 0.47 ± 0.08 ^d hr^-1 | 127.7 ^d min | 136.4 ^b min | recovery of enzyme activity after dilution [3]: partially recovered |
| Oc1ccccc1Oc1ccccc1 [PT51] | – | – | ≤ 1 min | slow-binding inhibition of saFabI ([2]; in words): slow-binding inhibition could not be observed |
| CCCc1ccc(Oc2ccccc2)c(O)c1 [PT02] | 0.57 ± 0.09 ^d hr^-1 | 105.3 ^d min | 60.9 ^b min | – |
| CCc1ccc(Oc2ccccc2)c(O)c1 [PT01] | 0.72 ± 0.08 ^d hr^-1 | 83.3 ^d min | 63.8 ^b min | – |
